According to ChEMBL document CHEMBL1138117, “Hybrid antibacterials. DNA polymerase-topoisomerase inhibitors” (J Med Chem, 2006):
In brackets after ≈: the same amount, converted by molar mass.

Experiments:
Staphylococcus aureus [1] = assay: Antibacterial activity against Staphylococcus aureus smith; type: functional
Bacillus subtilis = assay: Antibacterial activity against Bacillus subtilis BD54; type: functional
Enterococcus faecium [2] = assay: Antibacterial activity against Enterococcus faecium 19434; type: functional
Enterococcus faecium [3] = assay: Antibacterial activity against Vancomycin resistant Enterococcus faecium VRE 700802; type: functional
Staphylococcus aureus [4] = assay: Antibacterial activity against Staphylococcus aureus 25293; type: functional
Enterococcus faecalis = assay: Antibacterial activity against Enterococcus faecalis 29212; type: functional
[5] = molecular target: DNA polymerase III PolC-type (Bacillus subtilis (strain 168), UniProt P13267); assay: Binding affinity to Bacillus subtilis DNA polymerase3C
Procedure, shortened: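 Homogeneous recombinant B. subtilis pol IIIC was assayed in 96-well format on activated calf thymus DNA. Apparent Ki values were determined in a truncated assay lacking the competitor dGTP.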

Staphylococcus aureus [6] = assay: Antibacterial activity against methicillin resistant Staphylococcus aureus MRSA 1094; type: functional
Escherichia coli = assay: Antibacterial activity against Escherichia coli J53; type: functional
[7] = system: DNA gyrase (Bacillus subtilis); assay: Inhibition of Bacillus subtilis gyrase activity
Mus musculus = assay: Effect on survival of mice after ip infection with Staphylococcus aureus Smith; type: functional
Procedure, shortened: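 Male Swiss-Webster mice (20–24 g) were given 10⁸ CFU of log-phase S. aureus Smith ip, grown in LB at 37 °C and washed in cold broth. A single iv tail-vein dose was given in DCP vehicle (10% DMA, 10% Cremophor EL in PBS, pH 9.5; 5 mL/kg) 15 min post-infection. Survival was scored at 72 h and ED50 derived.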

[8] = molecular target: DNA topoisomerase IV (Bacillus subtilis); assay: Inhibition of Bacillus subtilis topoisomerase IV activity
[9] = Plasma concentration after 6 hrs in mice administered with 100 mg/kg, iv; type: ADME, organism-based; design: dose 100 mg/kg, route intravenous; settings: Swiss Webster, mouse
Procedure, shortened: (§1)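 Male Swiss-Webster mice (20–24 g) got a single 100 mg/kg iv tail-vein bolus at 5 mL/kg in DCP vehicle (10% N,N-dimethylacetamide, 10% Cremophor EL in PBS, pH 9.5). Blood was taken from groups of 3 at various times. Plasma was quantified by C18 HPLC with MeCN:H₂O:NEt₃:AcOH (25:74.7:0.2:0.1), 1 mL/min, detection at 282 nm, against a spiked-plasma standard curve linear over 1–40 μg/mL.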

[10] = Tmax in mice at 100 mg/kg, iv; type: ADME, organism-based; design: dose 100 mg/kg, route intravenous; settings: Swiss Webster, mouse, in vivo; procedure, shortened: as §1
[11] = Cmax in mice at 100 mg/kg, iv; type: ADME, organism-based; design: dose 100 mg/kg, route intravenous; settings: Swiss Webster, mouse, in vivo; procedure, shortened: as §1

Sequence of DNA polymerase III PolC-type (P13267 whole entry, the tested form may be a part): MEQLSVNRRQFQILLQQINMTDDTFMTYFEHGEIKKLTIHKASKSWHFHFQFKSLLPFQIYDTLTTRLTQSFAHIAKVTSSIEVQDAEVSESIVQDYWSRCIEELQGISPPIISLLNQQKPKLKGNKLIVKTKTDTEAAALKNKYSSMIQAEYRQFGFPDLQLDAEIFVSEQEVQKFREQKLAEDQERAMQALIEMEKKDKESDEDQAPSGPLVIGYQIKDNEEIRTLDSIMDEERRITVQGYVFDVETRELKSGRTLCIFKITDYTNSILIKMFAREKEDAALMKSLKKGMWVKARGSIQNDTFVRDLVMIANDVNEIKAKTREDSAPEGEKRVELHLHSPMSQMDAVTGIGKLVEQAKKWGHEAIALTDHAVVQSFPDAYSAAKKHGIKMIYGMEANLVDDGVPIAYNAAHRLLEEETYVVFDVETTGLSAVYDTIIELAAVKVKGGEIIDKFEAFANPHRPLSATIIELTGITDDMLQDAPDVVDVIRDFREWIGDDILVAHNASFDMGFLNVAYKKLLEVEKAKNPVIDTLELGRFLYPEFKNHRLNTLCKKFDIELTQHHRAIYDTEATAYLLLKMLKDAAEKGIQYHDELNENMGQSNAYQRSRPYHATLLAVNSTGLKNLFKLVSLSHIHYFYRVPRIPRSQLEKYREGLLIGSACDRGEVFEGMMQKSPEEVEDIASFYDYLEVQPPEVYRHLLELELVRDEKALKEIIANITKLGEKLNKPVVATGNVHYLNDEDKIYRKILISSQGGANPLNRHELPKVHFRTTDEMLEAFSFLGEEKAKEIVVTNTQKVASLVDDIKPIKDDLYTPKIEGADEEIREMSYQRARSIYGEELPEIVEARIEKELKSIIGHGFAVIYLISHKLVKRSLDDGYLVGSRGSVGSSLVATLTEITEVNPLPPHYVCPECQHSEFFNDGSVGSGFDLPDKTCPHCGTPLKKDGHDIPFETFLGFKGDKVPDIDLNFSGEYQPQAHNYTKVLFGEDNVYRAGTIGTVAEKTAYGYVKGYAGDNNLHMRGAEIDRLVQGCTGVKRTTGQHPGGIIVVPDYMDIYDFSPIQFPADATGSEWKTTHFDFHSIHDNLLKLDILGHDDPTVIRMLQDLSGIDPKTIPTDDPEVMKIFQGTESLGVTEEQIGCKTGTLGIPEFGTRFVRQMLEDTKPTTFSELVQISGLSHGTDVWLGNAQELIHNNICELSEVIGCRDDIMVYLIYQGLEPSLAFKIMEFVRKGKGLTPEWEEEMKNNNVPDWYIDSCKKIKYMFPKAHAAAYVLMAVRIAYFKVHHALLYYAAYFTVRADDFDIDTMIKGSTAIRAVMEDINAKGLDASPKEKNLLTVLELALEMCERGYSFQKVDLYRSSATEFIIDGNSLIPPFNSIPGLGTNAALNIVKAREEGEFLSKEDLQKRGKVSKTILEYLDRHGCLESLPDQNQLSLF

Row | Compound | MIC (Staphylococcus aureus [1]) [µg/mL] | MIC (Bacillus subtilis) [µg/mL] | MIC (Enterococcus faecium [2]) [µg/mL] | MIC (Enterococcus faecium [3]) [µg/mL] | MIC (Staphylococcus aureus [4]) [µg/mL] | MIC (Enterococcus faecalis) [µg/mL] | Ki ([5]; read-out: Ki) [nM] | MIC (Staphylococcus aureus [6]) [µg/mL] | MIC (Escherichia coli) [µg/mL] | IC50 [7] [µg/mL] | ED50 (Mus musculus) [mg/kg] | IC50 [8] [µg/mL] | concentration at 6 h [9] [µg/mL] | MIC (Mus musculus) [µg/mL] | Tmax [10] [min] | Cmax [11] [µg/mL] | Ki [5]
1 | CCc1cc(Nc2cc(=O)n(CCCCCN3CCN(c4cc5c(cc4F)c(=O)c(C(=O)O)cn5C4CC4)CC3)c(=O)[nH]2)ccc1C | 1.25 (≈ 1.94 µM) | 0.313 (≈ 0.485 µM) | 1.25 (≈ 1.94 µM) | 1.25 (≈ 1.94 µM) | 1.25 (≈ 1.94 µM) | 0.625 (≈ 0.969 µM) | 19 | 2.5 (≈ 3.88 µM) | > 40 | – | – | – | – | – | – | – | –
2 | CCc1cc(Nc2cc(=O)n(CCCCCN3CC4CCCN(c5cc6c(cc5F)c(=O)c(C(=O)O)cn6CC)C4C3)c(=O)[nH]2)ccc1C (stereo unspecified) | 5 (≈ 7.43 µM) | 2.5 (≈ 3.72 µM) | 20 (≈ 29.7 µM) | 5 (≈ 7.43 µM) | 10 (≈ 14.9 µM) | 10 (≈ 14.9 µM) | 37 | > 80 | > 80 | – | – | – | – | – | – | – | –
3 | CCc1cc(Nc2cc(=O)n(CCCCN3CCN(c4cc5c(cc4F)c(=O)c(C(=O)O)cn5CC)CC3)c(=O)[nH]2)ccc1C | 1.25 (≈ 2.02 µM) | 0.313 (≈ 0.506 µM) | 0.625 (≈ 1.01 µM) | 0.625 (≈ 1.01 µM) | 1.25 (≈ 2.02 µM) | 0.625 (≈ 1.01 µM) | – | 2.5 (≈ 4.04 µM) | > 40 | – | – | – | – | – | – | – | –
4 | CCc1cc(Nc2cc(=O)n(CCCCN3CCN(c4c(F)cc5c(=O)c(C(=O)O)cn(C6CC6)c5c4F)C[C@H]3C)c(=O)[nH]2)ccc1C | – | – | 2.5 (≈ 3.77 µM) | 1.25 (≈ 1.89 µM) | – | 1.25 (≈ 1.89 µM) | 7 | 1.25 (≈ 1.89 µM) | 5 (≈ 7.54 µM) | 11.7 (≈ 17.7 µM) | 20 | – | – | – | – | – | –
5 | CCc1cc(Nc2cc(=O)n(CCCCN3CCN(c4c(F)cc5c(=O)c(C(=O)O)cn(C6CC6)c5c4F)C[C@@H]3C)c(=O)[nH]2)ccc1C | – | – | 1.25 (≈ 1.89 µM) | 0.625 (≈ 0.943 µM) | 0.625 (≈ 0.943 µM) | 1.25 (≈ 1.89 µM) | 4 | – | 20 (≈ 30.2 µM) | 9.2 (≈ 13.9 µM) | 15 | – | – | – | – | – | –
6 | CCc1cc(Nc2cc(=O)n(CCCCN3CCN(c4c(F)cc5c(=O)c(C(=O)O)cn(C6CC6)c5c4OC)CC3)c(=O)[nH]2)ccc1C | 0.313 (≈ 0.474 µM) | 0.156 (≈ 0.236 µM) | 1.25 (≈ 1.89 µM) | 0.625 (≈ 0.946 µM) | 0.625 (≈ 0.946 µM) | 1.25 (≈ 1.89 µM) | 14 | 1.25 (≈ 1.89 µM) | > 40 | – | 25 | – | – | – | – | – | –
7 | CCc1cc(Nc2cc(=O)n(CCCCN3CCN(c4cc5c(cc4F)c(=O)c(C(=O)O)cn5C4CC4)CC3)c(=O)[nH]2)ccc1C | – | – | 1.25 (≈ 1.98 µM) | 0.625 (≈ 0.991 µM) | – | 0.625 (≈ 0.991 µM) | – | 2.5 (≈ 3.96 µM) | > 40 | 28.4 (≈ 45 µM) | – | 22.9 (≈ 36.3 µM) | 0.62 | 0.41 (≈ 0.65 µM) | 5 | 213 | –
8 | CCc1cc(Nc2cc(=O)n(CCCCN3CCN(c4nc5c(cc4F)c(=O)c(C(=O)O)cn5CC)CC3)c(=O)[nH]2)ccc1C | – | 0.313 (≈ 0.505 µM) | 1.25 (≈ 2.02 µM) | 0.625 (≈ 1.01 µM) | – | 1.25 (≈ 2.02 µM) | – | 2.5 (≈ 4.03 µM) | > 40 | – | – | – | – | – | – | – | –
9 | CCc1cc(Nc2cc(=O)n(CCCCN3CCN(c4cc5c(cc4F)c(=O)c(C(=O)O)cn5C(C)(C)C)CC3)c(=O)[nH]2)ccc1C.Cl | 0.625 | 0.313 | 1.25 | 1.25 | 0.625 | 0.625 | 13 | 1.25 | > 40 | – | – | – | – | – | – | – | –
10 | O=C(O)c1cn(C2CC2)c2cc(N3CCNCC3)c(F)cc2c1=O [CIPROFLOXACIN] | – | – | – | 80 (≈ 241 µM) | 0.313 (≈ 0.945 µM) | – | – | 20 (≈ 60.4 µM) | 0.313 (≈ 0.945 µM) | 1.9 (≈ 5.73 µM) | – | – | – | – | – | – | Not Active
11 | CC(=O)NC[C@H]1CN(c2ccc(N3CCOCC3)c(F)c2)C(=O)O1 [LINEZOLID] | 2.5 (≈ 7.41 µM) | 0.625 (≈ 1.85 µM) | 2.5 (≈ 7.41 µM) | 1.25 (≈ 3.71 µM) | 1.25 (≈ 3.71 µM) | 1.25 (≈ 3.71 µM) | – | 1.25 (≈ 3.71 µM) | > 80 | – | – | – | – | – | – | – | Not Active
12 | CCn1cc(C(=O)O)c(=O)c2ccc(C)nc21 [NALIDIXIC ACID] | – | – | – | – | – | – | – | – | – | 34.6 (≈ 149 µM) | – | – | – | – | – | – | –
13 | CCn1cc(C(=O)O)c(=O)c2cc(F)c(N3CCNCC3)cc21 [NORFLOXACIN] | – | 0.313 (≈ 0.98 µM) | 10 (≈ 31.3 µM) | 80 (≈ 251 µM) | – | 2.5 (≈ 7.83 µM) | – | 40 (≈ 125 µM) | 1.25 (≈ 3.91 µM) | – | – | – | – | – | – | – | Not Active
14 | C[C@@H]1CN(c2c(F)c(N)c3c(=O)c(C(=O)O)cn(C4CC4)c3c2F)C[C@H](C)N1 [SPARFLOXACIN] | < 0.078 | < 0.078 | 1.25 (≈ 3.19 µM) | 80 (≈ 204 µM) | < 0.078 | 5 (≈ 12.7 µM) | – | 10 (≈ 25.5 µM) | < 0.078 | 0.4 (≈ 1.02 µM) | – | – | – | – | – | – | Not Active
